Data from the EternaBench riboswitch data.

Test system: MS2 coat protein
Assay: apparent Kd, MS2 coat protein; higher = weaker binding; RNA-MaP array; FMN 200 µM where present
In short: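 The apparent Kd comes from binding curves fitted cluster by cluster, filtered, and summarised as a median. Those curves followed SNAP-549-labelled MS2 coat protein from 0.7 or 1.5 nM, doubling to 3 µM, on Illumina sequencing-chip clusters where stalled E. coli RNA polymerase had transcribed the designs, without and then with constant ligand. The buffer was 100 mM Tris-HCl pH 7.5, 80 mM KCl, 4 mM MgCl2, BSA, DTT, yeast tRNA and Tween-20, and green signal was normalised to red-channel RNA signal and control-cluster median Fmax.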

[1] = designed as: ON switch for flavin mononucleotide, no ligand
[2] = ligand present: flavin mononucleotide, designed as: ON switch for flavin mononucleotide
[3] = designed as: OFF switch for flavin mononucleotide, no ligand
[4] = ligand present: flavin mononucleotide, designed as: OFF switch for flavin mononucleotide

For “ACUGACAUGAGGAUCACCCAUGUCUUGGAUAGGCCAAAUUCACAGGAUAUGCAUGAGGAAAGAGUGCAGAAGGGUGAUGCAAUG”, the “apparent Kd” value [1] was 43.6 nM and the “apparent Kd” value [2] was 23.9 nM.
In the case of “ACAAGAUCAGGAUAUACAUGAGGAUCACCCAUGUAUAUAAAAAAAGGGCUUUCUACAUGUAGAAGGGAUCUUGU”, the “apparent Kd” value [3] is reported as 29.9 nM and the “apparent Kd” value [4] is reported as 37 nM.
For “CAGCGAAAGCUGAAUCUGUAGAGAGAGGAUAUACAUCAUAAGAUGCAUACAUGAGGAUCACCCAUGUAGAAGGCUCUCUACAGU”, the “apparent Kd” value [3] was 5.49 nM and the “apparent Kd” value [4] was 6.83 nM.
In the case of “GAAGCACGCACAGGAUAUCCGGCGGCGCUCGUCGGAGAAGGGUGACAUGAGGAUCACCCAUGUACGUGCAACUCAGUUUGAGAG”, the “apparent Kd” value [1] is reported as 21.5 nM and the “apparent Kd” value [2] is reported as 13.9 nM.
In the case of “GGUGCACGCACAGGAUAUCCGGCGGAGCUCGUCGGAGAAGGGUGACAUGAGGAUCACCCAUGUACGUGCAACCCAGUUUGAGGG”, the “apparent Kd” value [1] is reported as 59.6 nM and the “apparent Kd” value [2] is reported as 28.5 nM.
With “AAGAAGUCAGGAUAUGCUGCUCGUCACUUGCGUGAUGAGUAGCAGAAGGGACAUGAGGAUCACCCAUGUAAAGC” the “apparent Kd” value [3] was 44 nM and the “apparent Kd” value [4] was 52.4 nM.
With “UGAUCGAGAGAUCUUAGAUUCUGGUAGGAUAUACAUUAUGUAUUAUAUACAUGAGGAUCACCCAUGUAGAAGGACUAGAGUCUA” the “apparent Kd” value [3] was 6.7 nM and the “apparent Kd” value [4] was 11.8 nM.
For “AACAGUAGAGGAUAUACAUGAGGAUCACCCAUGUGAGAAUUAAGUGGCGUACCACUAAGUAGAAGGCUACUGGA”, the “apparent Kd” value [3] was 96.9 nM and the “apparent Kd” value [4] was 235 nM.
For “ACGACGAAAGUCGAACGAUGUAGCAGAAGGACAUGAGGAUCACCCAUGUCAGCUGUGAAAACCAUGUAGGAUAUGCUACAUCGA”, the “apparent Kd” value [3] was 38.5 nM and the “apparent Kd” value [4] was 291 nM.
For “GCAUGCUAUGUCAGGAUAUACCUGUGGAUACAUAGGUAGAAGGGACAUGAGGAUCACCCAUGUCCUAAUCAUGC”, the “apparent Kd” value [3] was 12.8 nM and the “apparent Kd” value [4] was 14.9 nM.
With “ACGACGAAAGUCGAACGAUGUAGCAGAAGGACAUGAGGAUCACCCAUGUCAGCUGUAACAGCCAUGUAGGAUAUGCUACAUCGG” the “apparent Kd” value [3] was 4.37 nM and the “apparent Kd” value [4] was 5.85 nM.
“GUCUUCAUGACAUGAGGAUCACCCAUGUGUUAUAUUUUUACUAAGGAUAUAUUUUUAAUGUUGAGAUAGAAGGUAGUUUCGGUC” was tested, and the “apparent Kd” value [3] was 101 nM and the “apparent Kd” value [4] was 121 nM.
“GCUCUGUCAGGAUAUCAGGCUGACGGAACUUGGCUGUUAGAUGAGAAGGGACAUGAGGAUCACCCAUGUAAAAU” was tested, and the “apparent Kd” value [3] was 33.8 nM and the “apparent Kd” value [4] was 34.8 nM.
With “AGGCGAGUAGGAUAUGCGUUUUUACGGGAAAGCUGGAUGAUACAUGAGGAUCACCCAUGUAGAAGGGCUCUGAA” the “apparent Kd” value [3] was 20.6 nM and the “apparent Kd” value [4] was 16 nM.
In the case of “AAUGAGACCGCAGGAUAUCCACAUGAGGAUCACCCAUGUUCUCAGAUCAGAAGCACGAUCUGCGAGGAGAAGGGCGACCUCAUA”, the “apparent Kd” value [1] is reported as 563 nM and the “apparent Kd” value [2] is reported as 37.6 nM.
With “CUAUACAUAUCAGGAUAUCUAUUUCCUACAUGAGGAUCACCCAUGUAGAGGAUCACCCAUGUAAAGGAGAAGGGAUAUGUAUAG” the “apparent Kd” value [1] was 105 nM and the “apparent Kd” value [2] was 20.9 nM.
“AGUAAGAUGCAGAAGGUGUCAGCGAGAGCUGCGACAUGAGGAUCACCCAUGUACAAGUGAGUGUACAAGGAUAUGCAUCUUACA” was tested, and the “apparent Kd” value [1] was 192 nM and the “apparent Kd” value [2] was 24 nM.
In the case of “UGAAAUCAUGUAGGAUAUGCAUGGCGAAGCUGCGCAGAAGGACAUGAGGAUCACCCAUGUUAUAGCUACCCAGUUCGGUGGCAA”, the “apparent Kd” value [3] is reported as 37.3 nM and the “apparent Kd” value [4] is reported as 171 nM.
With “GCUUAAGUAGGAUAUACUUGGGCUCGGCUGAUGUGCCUAAAACAUGAGGAUCACCCAUGUAGAAGGACUAAAGC” the “apparent Kd” value [3] was 13.9 nM and the “apparent Kd” value [4] was 12.1 nM.
In the case of “UACAUGAGGAUCACCCAUGUUUUGUCGUGUAUGGUAUUUAUCUAGGAUAUCAAUGUAUUUAUUUAUGAGAAGGAGAAUAUUAAU”, the “apparent Kd” value [3] is reported as 41.1 nM and the “apparent Kd” value [4] is reported as 39.3 nM.
In the case of “GCCAGUUAUGUAGGAUAUGCGAGGCGAGCCUGAGCAGAAGGACAUGAGGAUCACCCAUGUAUUGCGGUUUGAGUUCUGAUCGCU”, the “apparent Kd” value [3] is reported as 23.4 nM and the “apparent Kd” value [4] is reported as 58.6 nM.
With “AAGAAACAUGAGGAUCACCCAUGUAGAAAUAUGGGAGGAUAUACGAAGACGAAAGUCAAAGUAGAAGGCCUAAAAG” the “apparent Kd” value [1] was 94.6 nM and the “apparent Kd” value [2] was 27.7 nM.
For “AUACUUAAUGAAGGAUAUCUUAGCAUAAACCUGAGAGAAGGUCAUUAUUACAUGAGGAUCACCCAUGUUGUGGUUAAUGGGUAA”, the “apparent Kd” value [3] was 264 nM and the “apparent Kd” value [4] was 327 nM.
For “GGAUAGGACAGAGGAUAUACGUGCUAGAGAUACUAGCAAAAUUUCCUUACAUGAGGAUCACCCAUGUAGAAGGCUGUCCUAUCG”, the “apparent Kd” value [3] was 5.79 nM and the “apparent Kd” value [4] was 12.7 nM.
In the case of “CAUACACAUGAGGAUCACCCAUGUGAGGAUAUGCGUACGUUGUCCGUAGGCGACGUGCGCAGAAGGCGCGUGUU”, the “apparent Kd” value [3] is reported as 56.9 nM and the “apparent Kd” value [4] is reported as 48.3 nM.
“AUCCAUUGAGAGAAGGGAGUACAUGAGGAUCACCCAUGUGGUCGUUCAUACUCAGGAUAUCUAACUGGGUUAGUGGCGCACGCC” was tested, and the “apparent Kd” value [3] was 166 nM and the “apparent Kd” value [4] was 367 nM.
“CGCAGCGCAGGAUAUACAUGAGGAUCACCCAUGUACUGGCUCGGCACAGGGUCUCAAGGUAGAAGGGUGCAAAU” was tested, and the “apparent Kd” value [3] was 22.6 nM and the “apparent Kd” value [4] was 23.1 nM.
